How the values were obtained:
[1] = molecular target: GABA-A receptor; anion channel; assay: Concentration that inhibits specific [3H]flunitrazepam binding to benzodiazepine receptor in bovine brain
Summary of the method: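 Bovine cortex (frozen, -20 °C) homogenized in 50 mM Tris-HCl pH 7.4, spun 48000g 10 min, pellet resuspended; incubated 45 min with 0.2 nM [3H]flunitrazepam (final) and displacers. Rapid filtration over GF-B filters, three ice-cold washes, scintillation counting. Nonspecific binding with 10 µM diazepam. IC50 by log probit analysis, four to six concentrations, each in triplicate.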

[2] = molecular target: GABA-A receptor; anion channel (Mus musculus) (UniProt Q8BHJ7+P26048+Q8QZW7+P50571+Q9R0Y8+P22723+A2AMW3+P62812+Q9JLF1+P26049+P22933+Q9D6F4+P63080+P27681+P16305); assay: In vivo inhibition of specific [3H]flunitrazepam binding in mouse brain 10 minute after iv administration of 15 uM/Kg; assay type: organism-based
Summary of the method: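 Mouse brain ex vivo: specific [3H]flunitrazepam binding measured 10 min after iv dosing at 15 µmol/kg; reported as percent inhibition of specific binding, mean ± SEM of four determinations.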

Row | SMILES | IC50 [1] | inhibition [2]
1 | N#CCCOC(=O)c1cc2c3ccccc3nc-2c[nH]1 | 0.027 µM | 44.4%
2 | COC(=O)C1Cc2c([nH]c3ccccc23)CN1 (stereo unspecified) | 0.25 µM | 6.1%
3 | CCCOC(=O)c1cc2c(cn1)[nH]c1ccccc12 | 0.0046 µM | 62.7%
4 | CCCOC(=O)C1Cc2c([nH]c3ccccc23)CN1 (stereo unspecified) | 4.4 µM | –
5 | O=C(OCCCl)c1cc2c3ccccc3nc-2c[nH]1 | 0.022 µM | 89%
6 | O=C(O)C1Cc2c([nH]c3ccccc23)CN1 (stereo unspecified) | 22 µM | –
7 | O=C(OCc1ccccc1)c1cc2c3ccccc3nc-2c[nH]1 | 0.021 µM | 38.4%
8 | COCCOC(=O)c1cc2c3ccccc3nc-2c[nH]1 | 0.145 µM | 34.6%
9 | CCCCOC(=O)C1Cc2c([nH]c3ccccc23)CN1 (stereo unspecified) | 4.8 µM | –
10 | CCOC(=O)c1cc2c(cn1)[nH]c1ccccc12 | 0.0014 µM | 61.7%
11 | CN(C)CCOC(=O)c1cc2c3ccccc3nc-2c[nH]1 | 0.33 µM | 13.4%
12 | O=C(OCc1cccnc1)c1cc2c3ccccc3nc-2c[nH]1 | 0.034 µM | 49.4%
13 | [2H]C([2H])([2H])OC(=O)c1cc2c(cn1)[nH]c1ccccc12 | 0.0053 µM | –
14 | O=C(O)c1cc2c3ccccc3nc-2c[nH]1 | 7.2 µM | –
15 | COC(=O)c1cc2c(cn1)[nH]c1ccccc12 [BETA-CCM] | 0.0025 µM | 51.2%
16 | CCOC(=O)C1Cc2c([nH]c3ccccc23)CN1 (stereo unspecified) | 6 µM | –
17 | O=C(OCCF)c1cc2c3ccccc3nc-2c[nH]1 | 0.027 µM | 55.3%
18 | CCCCOC(=O)c1cc2c(cn1)[nH]c1ccccc12 | 0.029 µM | 54.9%
19 | O=C(OCc1ccccc1)C1Cc2c([nH]c3ccccc23)CN1 (stereo unspecified) | 2.7 µM | –
